Reference: ChEMBL document CHEMBL4513216, “Probing the Open Global Health Chemical Diversity Library for Multistage-Active Starting Points for Next-Generation Antimalarials” (ACS Infect Dis, 2020)

Experiment: Toxicity liver stage against HepG2, at 10uM
Type: cell-based
Set-up: test concentration 10 uM, cell line HepG2-A16-CD81EGFP
Settings: human, HepG2-A16-CD81EGFP cells; read-out: INHIBITION
Outline: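 Uninfected HepG2-A16-CD81EGFP cells, 3 × 10^3 per well, 1536-well, plated on prespotted compound at 10 μM final, parasite-free screening media added to match infected plates; puromycin 10 μM positive, DMSO 0.5% negative; run in parallel with 48 h PbLuc assay at 37 °C, 5% CO2; viability by CellTiter-Glo luminescence, normalized to controls.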

Row | SMILES | cytotoxicity at 10 µM [%]
1 | Cc1n[nH]c(C(=O)NCc2ccnc(OCC(F)(F)F)c2)c1Br | 5.67
2 | CCCn1nnc2c(sc3nc(N4CCOCC4)c4c(c32)CCC4)c1=O | 1.74
3 | Cc1cc(N2CCCC2)nc(CNS(=O)(=O)Cc2ccccc2)n1 | 7.48
4 | COc1nn(C)c2c1CCCN(S(=O)(=O)c1cccc(C)c1)C2 | -133
5 | COCc1ncn2c1CN(S(=O)(=O)c1ccc(C)cc1)CC2 | -1.18
6 | Cc1cnc(C(=O)N2C[C@H]3CN(Cc4nccs4)C[C@H]3C2)cn1 | -147
7 | CSC1=Nc2c(cnn2-c2cccc(Cl)c2)C2=NCCCN12 | 4.81
8 | O=C(Cn1cc(-c2ccccc2)ncc1=O)Nc1ncc[nH]1 | 5.89
9 | CCCc1cc(=O)n(CC(N)=O)c(-n2nc(C)cc2C)n1 | 0.097
10 | Cn1cnnc1S(=O)(=O)C1CCN(S(=O)(=O)c2ccc(F)c(Cl)c2)CC1 | -7.2
11 | CC(=O)Nc1ccc(-n2ccc3nc(N4CCCC4)ncc3c2=O)cc1 | 2.24
12 | O=c1[nH]c2c(c(=O)n1C1CCCCC1)CCC2Nc1ccccc1Cl (stereo not given) | -10.4
13 | Cc1cc(C)n(C2=NC(NCCCO)c3c(sc4c3CCCC4)N2)n1 (stereo not given) | 14
14 | CC(=O)Nc1ncc(S(=O)(=O)Nc2ccc3c(c2)OCCO3)s1 | 2.93
15 | CC(C)C[C@H](N)COc1cccc(F)c1Oc1cccc(Cl)c1 | 86.1
16 | CN1CCC(c2cccc(Cc3ccccc3)n2)CC1 | -9.24
17 | CNC(=O)C(C)CN(C)C(=O)Nc1cc(F)cc(Br)c1 (stereo not given) | 4.25
18 | Cn1cc(Nc2cccc(C(=O)N(CC(N)=O)C3CCCC3)c2)cn1 | -1.78
19 | O=C(CCNCc1cccc(O)c1)N1CCc2sccc2C1 | 16
20 | CN(CCOc1cccc(S(C)(=O)=O)c1)c1ccccc1 | 2.3
21 | Cc1cc(C)n(C2CN(c3nc(-c4ccncc4)nc4c3CCC4)C2)n1 | -33.6
22 | NC(=O)c1ccnc(N2CCN(Cc3ccc(F)cc3Cl)CC2)c1 | 40.8
23 | Cc1cc(N(C)CC2COc3ccccc3O2)nc(C)n1 (stereo not given) | 38.7
24 | CC(C)Oc1ccc(C(=O)NCc2ccnc(N3CCCC3)c2)cn1 | 47.3
25 | CC(NC1(CNC(=O)CC2CCCC2)CCOCC1)c1ccccc1 (stereo not given) | -1.67
26 | Cc1ncc(CN2CCC(c3nc4cc(Cl)ccc4o3)CC2)s1 | 51.7
27 | Cc1nc(C2CCCN(C(=O)c3cc(C)sc3C)C2)no1 (stereo not given) | 6.86

Row | SMILES | cytotoxicity at 10 µM [%]
28 | Cc1ccccc1CN(C)C(=O)CN1CCCCC1Cn1cncn1 (stereo not given) | 8.44
29 | Cc1cc(N2CCC(N(C)C(=O)c3ccc(C#N)cc3)CC2)nc(C)n1 | 26.7
30 | CCOC(C)c1noc(CN2CCN(c3ccncc3)CC2)n1 (stereo not given) | -10.6
31 | COCCOc1ccccc1CNCC1COC2(CCCC2)O1 (stereo not given) | -143
32 | COCCOc1ccc(CNc2nc3ccccc3nc2N)cn1 | 33.9
33 | CC(C)(C)c1ncc(CNc2ccccc2SCCC(N)=O)s1 | 55.4
34 | CC(=O)N1CCC(C(=O)NCc2ncc(-c3ccccc3)o2)CC1 | -63.8
35 | NC(=O)c1cccc(CCNCc2cnc(C3CCC3)s2)c1 | 21.9
36 | Cc1noc(-c2cccnc2N(C)Cc2ccc([S+](C)[O-])cc2)n1 (stereo not given) | 46
37 | CC(C)(C)c1nc(NS(=O)(=O)c2ccccc2F)no1 | -1.45
38 | CC(C)(C)c1nc(NS(=O)(=O)c2cccc(F)c2)no1 | -10.8
39 | CCSc1cncc(NCc2ccc(N3CCNC(=O)C3)cc2)n1 | 15.7
40 | O=C(CN1CCCC(c2ccn[nH]2)C1)Nc1nc2c(s1)CCC2 (stereo not given) | -42.4
41 | COc1cc(N2CC[C@@H]3[C@@H](CC2)OCCN3CC2CC2)ncn1 | -107
42 | CC(C)CNC(=O)C1=NOC2(CCN(Cc3ccc(C(C)C)cc3)C2)C1 (stereo not given) | 32.3
43 | c1ccc(NCc2cnc3n2CCN(C2CCOC2)CC3)nc1 (stereo not given) | -70.5
44 | c1nc2n(c1CN1CCCC1)CCN(C1CCOCC1)CC2 | -71.1
45 | Cc1ccc(NC(=O)N2CC(C(=O)NC(C)C)C3(CCOCC3)C2)cc1 (stereo not given) | -74.3
46 | C[C@@H]1CN(c2nc(N)nc3c2CCC3)CC[C@@]1(O)C1CCC1 | 36.9
47 | Cc1nc(CCNC(=O)c2cc(C(C)C)nn2C)sc1C | 22.4
48 | COc1cc(Oc2ccc(C#N)cn2)ccc1CN1CCCC1 | 32.2
49 | Cc1cc(C)cc(CCC(=O)N2CCN(c3cc(C)nc(N)n3)CC2)c1 | -38.7
50 | COc1ccc(CN2CCC=C(C(C)NC(C)=O)C2)cc1 (stereo not given) | -5.5
51 | Cc1nc(N2CCC3(CCCN(C(C)C)C3=O)C2)c2sccc2n1 (stereo not given) | 18.6
52 | CCCn1ncc(-c2ccnc(NC3CC(C)(C)NC(C)(C)C3)n2)c1C | 4.84
53 | Fc1ccccc1CC1CCN(Cc2cscn2)CC1 | -5.71
54 | COc1ccccc1OCCCc1cncc(C(N)=O)c1 | -115

Row | SMILES | cytotoxicity at 10 µM [%]
55 | COc1cc(CN2CCCC2)ccc1Oc1ncccc1C(F)(F)F | 0.96
56 | CN(C)C1CCN(Cc2cnc(S(C)(=O)=O)n2CC2CCCCC2)C1 (stereo not given) | 0.83
57 | COC(=O)CNC(=O)c1cn(Cc2ccccc2F)nn1 | 4.98
58 | CN(Cc1cccnc1N)Cc1cccc2ncccc12 | 53.8
59 | COc1ccc2c(c1)C(C(=O)N(C)CCc1cnn(C)c1)CC(=O)N2 (stereo not given) | -57.2
60 | CN1CC(c2ccccc2)CC2(CCN(C(=O)c3cccnn3)CC2)C1 (stereo not given) | -8.92
61 | CC(C)N(CCNc1nc(C2CCCC2)nc2c1cnn2C)C(C)C | 5.29
62 | COCc1cc(N2CCc3onc(-c4cccc(OC)c4)c3C2)ncn1 | 14.4
63 | CC(=O)Cn1c(C)cc(=O)c2cc(F)ccc21 | -4.46
64 | Cc1cnccc1N1CCN(c2nccc(CCC(F)(F)F)n2)CC1 | 4.91
65 | Cn1ncc(-c2cc(-c3cccc(O)c3)nc(N)c2C#N)c1C1CC1 | 79.1
66 | CCn1cc(NC(=O)c2cccc(CN3C[C@@H](C)O[C@@H](C)C3)c2)nn1 | 1.31
67 | CCNC(=O)N(C)C1CCN(Cc2ncc(C)c(OC)c2C)CC1 | -0.514
68 | CCOc1ccc(OCCN2CCC(N3CCNC3=O)CC2)cc1 | 41.3
69 | COc1cc(CNCc2ccnc(N3CCCCC3)c2)cc(OC)c1 | 28.9
70 | Cc1cccc(-c2nc(CN3CCCC3Cn3cc(C)cn3)no2)c1 (stereo not given) | -1.82
71 | N#Cc1ccc(N2CCN(C(=O)c3cc(C4CC4)[nH]n3)CC2)c(F)c1 | 1.94
72 | CC(C)N(CC(N)=O)Cc1csc(COc2ccc(F)cc2)n1 | 33.9
73 | Cc1nc(C)n(CC2CCCN(c3ncnc4ccsc34)C2)n1 (stereo not given) | 42.4
74 | Cc1ccc(CN(CCCn2ccnc2)Cc2cccs2)s1 | -17.6
75 | O=C(N1CCOCC1)[C@@]12CCO[C@@H]1CCN(Cc1ccncc1)C2 | -1.2
76 | Cn1cc(CN2C[C@@H]3OCCN(c4ncccn4)[C@@H]3C2)cn1 | -75.1
77 | O=C(c1ccc(F)cc1)N1CCN2C[C@H](OCc3cccnc3)C[C@H]2C1 | -85.1
78 | CN(Cc1ccco1)[C@@H]1CN(Cc2ccc(F)cc2)[C@@H]2CCCO[C@H]12 | -70.6
79 | O=C(N1CCCC1)N1CCC2(CC1)CN(c1cccnc1)C(=O)CO2 | -99.6
80 | C/N=C1\c2cc3cc(OC)ccc3n2CCN1Cc1ccccc1 | 80.4
